The nature of experiment [1]: Binding affinity for rat alpha-1 beta2/3 gamma2 GABA A / BzR receptor. In outline: (§1)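 Recombinant rat αxβ2/3γ2 GABAA/benzodiazepine receptors expressed in HEK293 cells. Affinity measured by radioligand binding and reported as Ki. Values are means ± SEM from three independent experiments, each run in triplicate.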
The nature of experiment [2]: Binding affinity for rat alpha2 beta2/3 gamma2 GABA-A/BzR receptor. Summed up: as §1
Experiment [3] can be described thus: Binding affinity for rat alpha-3 beta2/3 gamma2 GABA-A/BzR receptor. In outline: as §1
For experiment [4], the system named is Rattus norvegicus. The experiment is described as follows: Duration of loss of the righting reflex induced by ethanol at a dose of 30 mg/Kg when given per oral; n=8. It is filed as functional, Mus musculus.
Experiment [5] is described as follows: Binding affinity for rat alpha-5 beta2/3 gamma2 GABA-A/BzR receptor. Summed up: as §1
Experiment [6] concerns Mus musculus. The experiment can be described thus: Percent of mice not entering into the dark compartment in 120 s in 24 hr retention test at 0 hr treatment at a dose of 10 mg/Kg when given peroral […] avoidance test; n=10.
The subject of experiment [7] is Mus musculus. The experiment can be described thus: Percent of mice not entering into the dark compartment in 120 s in 24 hr retention test at 0 hr treatment at a dose of 30 mg/Kg when given peroral […] avoidance test; n=10.
For experiment [8], the system named is Rattus norvegicus. The experiment is described as follows: Duration of loss of the righting reflex induced by ethanol at a dose of 3 mg/Kg when given per oral; n=14. Format: functional, Mus musculus.
The subject of experiment [9] is Rattus norvegicus. The experiment is described as follows: Duration of loss of the righting reflex induced by ethanol at a dose of 1 mg/Kg when given per oral; n=12. Format: functional, Mus musculus.
Experiment [10] concerns Rattus norvegicus. The experiment can be described thus: Duration of loss of the righting reflex induced by ethanol at a dose of 0.3 mg/Kg when given per oral; n=8. It is filed as functional, Mus musculus.

The term Ki denotes a measure of affinity in units of concentration, obtained from inhibition or displacement. Read a high Ki as weaker binding. Regarding `Cc1ccc(-c2nn3ccc(C)nc3c2CC(=O)N(C)C)cc1`, the Ki is 0.031 µM in [1], more than 10 µM in experiment [2], more than 10 µM in experiment [3] and more than 10 µM in experiment [5]. Besides, the Time in the experiment with Rattus norvegicus [4] is 104.9 min. Moreover, the “%” value in the experiment on Mus musculus [6] turned out to be 40%; in the experiment on Mus musculus [7], 50%.
`CN1C(=O)CN=C(c2ccccc2)c2cc(Cl)ccc21` [DIAZEPAM]: the Ki in [2] came to 0.02 µM. The Time in the experiment with Rattus norvegicus [8] came out at 149.5 min; in the experiment with Rattus norvegicus [9], 129.3 min; with Rattus norvegicus [10], 127.4 min.
In the case of `Cc1ccc(-c2nc3ccc(C)cn3c2CC(=O)N(C)C)cc1` [ZOLPIDEM], in experiment [5], the inhibitory constant (Ki) was more than 10 µM. Moreover, the “%” value in the experiment on Mus musculus [6] turned out to be 50%; with Mus musculus [7] it was 70%.

These data come from ChEMBL document CHEMBL1141130, “A novel selective GABA(A) alpha1 receptor agonist displaying sedative and anxiolytic-like properties in rodents” (J Med Chem, 2005).
